Results published in ChEMBL document CHEMBL3272297, “Lipophilicity and serotonin agonist activity in a series of 4-substituted mescaline analogues” (J Med Chem, 1977).

Legend:
Ovis aries [1] = organism: Ovis aries; test: Agonist activity at serotonin receptor in sheep umbilical artery assessed increase of mescaline-induced contraction; assay type: tissue-based
Procedure, shortened: (§1)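 Serotonin-receptor agonism measured in an isolated sheep umbilical artery preparation from dose-response curves giving ED50 values. The ratio (mescaline ED50 / compound ED50) is calculated from the data within each experimental series, with mescaline run as a time control. Data are reported over n tissues with the standard error of the geometric mean.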

[2] = 1-Octanol-water partition coefficient, log P of the compound at pH 8; assay type: physicochemical
Ovis aries [3] = organism: Ovis aries; test: Potency ratio, ratio of mescaline ED50 to compound ED50 for serotonin receptor in sheep umbilical artery assessed increase of mescaline-induced contraction; assay type: tissue-based; procedure, shortened: as §1

SMILES	ED50 (Ovis aries [1])	logD [2]	Ratio ED50 (Ovis aries [3])
COc1cc(CCN)cc(OC)c1OC [MESCALINE]	1.4 ×10⁻⁶ M	0.78	
COc1cc(CCN)cc(OC)c1OCc1ccccc1	4.6 ×10⁻⁷ M	2.4	3.04
CCCCOc1c(OC)cc(CCN)cc1OC	1.1 ×10⁻⁶ M	2.32	1.27
COc1cc(CCN)cc(OC)c1Br	1.85 ×10⁻⁷ M	2.03	7.57
COc1cc(CCN)cc(OC)c1OC(C)C	5 ×10⁻⁷ M	1.52	2.8
CCOc1c(OC)cc(CCN)cc1OC	6.8 ×10⁻⁷ M	1.11	2.06
CCCOc1c(OC)cc(CCN)cc1OC	3.8 ×10⁻⁷ M	1.7	3.68
